# Assay outcomes from PubChem.
# Compounds with a hit are over-represented: about 1.9% of the library has one in this group of screens.
# beta cell repl = inducers of beta-cell replication in MIN6 cells; MIN6 cells proliferation, ATPlite luminescence, 48 h; cells starved in 0.2% serum; 100% = growth in 10% serum; 0.29% of 330,000 active; proliferation, % at 10 µM;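 active = compounds whose signal lies at least 3.5 SD above the mean of all wells on their plate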;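 note: 0% = DMSO-treated cells in low-serum medium and 100% = 10% serum control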
# PG9 binder = binds the HIV-1 gp120 antibody PG9; TR-FRET gp120-PG9 antibody binding; inhibition, % at 6.7 µM; 0.43% of 360,000 active; AID 624416; in the data active = inhibition above about 8.5%
# Yeast superoxide = lowers age-related superoxide in aged yeast cells | 0.18% of 330,000 active | S. cerevisiae aged cells, superoxide DHE fluorescence; active compounds read low | AID 2690 | superoxide response (% of plate mean), % at 10 µM;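 active = superoxide response under a set limit, about three screen SD below normal, cut at about 65% in these data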;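 note: yeast aged for seven days with compound at 30 °C before DHE staining; 100% = average MFI of all compound-treated wells on the plate with controls excluded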
# UCH37 inh = human UCH37 deubiquitinating enzyme inhibition | Q9Y5K5 | purified proteasome/UCH37, Ub-AMC cleavage fluorescence | inhibition, % (test concentration not listed) | 0.33% of 330,000 active;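 active = mean inhibition over replicate wells above about 20%, limit read from the data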;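 note: 0% = compound-free wells with enzyme and 100% = wells lacking proteasome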
#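 system = Proteasome-associated human UCH37 deubiquitinase | amount = 0.15 nM proteasome as dispensed | medium = pH 7.4 Tris-HCl (50 mM) with ovalbumin, ATP-MgCl2, DTT | incubation = 30 min preincubation with enzyme, 25 min cleavage at room temperature | detection = AMC fluorescence 355/460 nm | read-out basis = percent inhibition | controls = no-proteasome and no-compound wells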
# Rev-erbA mod = modulates human Rev-erb alpha binding to DNA; Rev-erbα–FITC-DNA binding, fluorescence polarization, 90 min; activity, % at 10 µM; 0.79% of 370,000 active; AID 1259318;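 active = activity above about 14%, limit read from the data; passing the limit was not always enough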;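 note: 0% = DMSO wells with 35 nM protein and 100% = DMSO wells with 750 nM protein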
# Rce1 inh = yeast Ras-converting enzyme inhibition; AID 2563; calls only; Q03530; 0.27% of 290,000 active; yeast membranes, quenched prenylated peptide cleavage fluorescence;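 active = fall in fluorescence gain of 50% or more versus controls, with final raw signal at or below 3038400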;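 note: plate controls were neutral control wells for no effect and wells lacking membranes for full effect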
# Target sequence (Q03530 whole entry, looked up): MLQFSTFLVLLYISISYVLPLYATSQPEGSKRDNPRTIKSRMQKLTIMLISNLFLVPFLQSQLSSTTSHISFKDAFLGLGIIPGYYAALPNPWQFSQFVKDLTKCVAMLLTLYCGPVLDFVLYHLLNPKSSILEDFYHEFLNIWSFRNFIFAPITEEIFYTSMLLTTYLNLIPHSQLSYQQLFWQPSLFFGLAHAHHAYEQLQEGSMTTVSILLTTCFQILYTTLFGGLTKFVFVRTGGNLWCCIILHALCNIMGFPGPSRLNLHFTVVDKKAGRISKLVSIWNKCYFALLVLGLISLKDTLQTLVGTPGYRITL
# UCH37 confirm = reconfirmed inhibitor of human deubiquitinase UCH37; inhibition, % at 20 µM; 27% of 480 active; shares compounds with UCH37 inh; Proteasome-bound UCH37, Ub-AMC cleavage fluorescence; AID 624100;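 active = average inhibition over replicates above about 50%, so the earlier screening hit is confirmed, limit read from the data; inactive = the rest, counted as false positives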;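 note: based on cleavage rate fitted by regression over a 30 min kinetic read; 0% = proteasome plus Ub-AMC and 100% = Ub-AMC without proteasome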
# Active calls of the source: *; i = inactive; nt = not tested or not shown.
SMILES,beta cell repl,PG9 binder,Yeast superoxide,UCH37 inh,Rev-erbA mod,Rce1 inh,UCH37 confirm
CC(C)Oc1ccccc1C=NNc1ccccc1[N+](=O)[O-],nt,nt,nt,8,nt,nt,nt
CCN1/C(=C\C=C(C(C)=O)C(C)=O)Sc2ccccc21,-2,-13,99,39*,18,i,39
Cc1cc(NC(=O)c2ccccc2)nc2c1c(=O)oc1ccccc12,-2,-2,100,-2,12,i,nt
COc1ccccc1N1CCN(N=Cc2cc(Br)ccc2F)CC1,nt,nt,nt,1,nt,nt,nt
COc1cc(C=NNC(=O)c2sc3ccccc3c2Cl)ccc1OC(=O)c1ccc([N+](=O)[O-])cc1,nt,nt,nt,3,nt,nt,nt
COc1ccc(-n2nc(C(=O)NCC(=O)NCCC3=CCCCC3)c3ccccc3c2=O)cc1OC,0,-2,91,36*,-6,i,54*
CC(=O)Oc1ccc(C=NNS(=O)(=O)c2ccc(C)cc2)c(OC(C)=O)c1,nt,nt,nt,6,nt,nt,nt
COc1cc(OC)c(OC)cc1C=NNC(=O)c1cnccn1,nt,nt,nt,41*,nt,nt,27
O=C(Nc1cccnc1N1CCOCC1)c1cc2ccccc2oc1=O,4,-2,100,5,-3,i,nt
NC(=O)C1CCN(C2=C(Cl)C(=O)c3ccccc3C2=O)CC1,-6,-7,116,82*,3,i,17
CC1(C)CC(=O)CC(=NNC(=O)C2C3CCCCC32)C1 (centres undefined),nt,nt,nt,1,nt,nt,nt
COc1ccc(C(=O)NN=C(CCC(=O)O)c2ccc(C(C)(C)C)cc2)cc1OC,nt,nt,nt,-1,nt,nt,nt
Cc1ccccc1OCC(=O)NCc1ccccc1,-2,0,117,41*,-1,i,15
CCC1SC(=NN=Cc2ccco2)N(Cc2ccccc2)C1=O (centres undefined),nt,nt,nt,4,nt,nt,nt
COc1cc(NCCCCCCN)c2ncccc2c1OC,nt,-4,nt,69*,-32,nt,70*
CC1CCCC(NC(=O)COC(=O)c2ccc([N+](=O)[O-])s2)C1C (centres undefined),-4,-1,125,78*,0,nt,85*
O=C(O)CC1S/C(=N/N=Cc2ccc(-c3ccc(Cl)cc3[N+](=O)[O-])o2)NC1=O (centres undefined),nt,nt,nt,28*,nt,nt,17
COc1ccccc1NC(=O)COc1ccccc1C(=O)c1cnn(-c2ccccc2)c1,0,-5,110,37*,-3,i,-6
O=C(Cc1ccccc1)NN=Cc1ccc([N+](=O)[O-])s1,nt,nt,nt,1,nt,nt,nt
Cc1ccccc1-c1n[nH]c(=S)n1N=Cc1c(C)nn(-c2ccccc2)c1C,nt,nt,nt,3,nt,nt,nt
CC(C)=CCC(C)(C)C1OCCN1C(=O)c1ccccc1 (centres undefined),-1,-2,96,63*,-3,i,68*
COc1ccc(C(=O)NN=C2CCc3ccccc32)cc1OC,nt,nt,nt,8,nt,nt,nt
O=C1CCCC2=C1C1(O)C(=O)c3ccccc3C1(O)O2 (centres undefined),-1,1,104,65*,0,i,79*
O=C(O)C(c1ccccc1)N1C(=O)/C(=C\c2ccc(-c3ccccc3Cl)o2)SC1=S (centres undefined),-4,-2,118,38*,-11,i,100*
COc1cc(/C=C(\C#N)c2nc3ccccc3s2)cc([N+](=O)[O-])c1O,-5,-1,nt,26*,1,nt,53*
SMILES,beta cell repl,PG9 binder,Yeast superoxide,UCH37 inh,Rev-erbA mod,Rce1 inh,UCH37 confirm
COc1cc(Br)cc(C=NN(CCO)C2=NS(=O)(=O)c3ccccc32)c1OC,nt,nt,nt,-1,nt,nt,nt
CCCc1nc2c(=O)n(C)c(=O)nc-2n(C)n1,nt,-1,nt,100*,-27,nt,100*
O=C(c1cc(-c2ccncc2)nc2ccc(Br)cc12)N1CCN(c2ccccn2)CC1,-1,0,106,2,6,i,nt
CC(C)c1ccc(C(CC(=O)O)N2Cc3ccccc3C2=O)cc1 (centres undefined),-3,-2,101,62*,-7,i,81*
CCOc1ncccc1C(=O)OCC(=O)Nc1ccc(Cl)cn1,1,-2,124,5,-1,nt,nt
CC(C)=CCC1=C(OCC(=O)O)C(=O)c2ccccc2C1=O,-4,-1,125,81*,-1,i,39
CCOc1ccc2nc(N=Cc3c(C)[nH]n(-c4ccc(C)cc4)c3=O)sc2c1,nt,nt,nt,13,nt,nt,nt
O=c1oc2ccccc2cc1-c1csc(Cc2nc(-c3ccc(Cl)cc3)cs2)n1,0,-1,95,-117,7,i,nt
COc1ccc(NC(=O)CON=C2CCCc3nonc32)c(OC)c1,nt,nt,nt,4,nt,nt,nt
